Our source for the Activity values is ChEMBL document CHEMBL2176871, “Development of ligands at γ-aminobutyrric acid type A (GABAA) receptor subtype as new agents for pain relief” (Bioorg Med Chem, 2011).

Activity calls are given as the source filed them.

Data set [1] relates to Rattus norvegicus. In words: Toxicity in Sprague-Dawley rat mononeuropathy pain model assessed as effect on contralateral paw pressure at 30 mg/kg, po after 15 mins by paw pressure test. The format is organism-based. On the set-up: dose 30 mg/kg, route oral. Conditions: in vivo, 0.25 h. The method, boiled down:
(§1)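 Same sciatic-ligation rat model, 14 days after surgery. Threshold measured on the non-operated contralateral hind paw by analgesimeter at 32 g/s; first-struggle endpoint; 250 g cut-off; pretest rats outside 40–75 g rejected. Compound given po in 10 ml/kg; readings at 15, 30 and 45 min.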

For data set [2], the system named is Rattus norvegicus. In words: Toxicity in Sprague-Dawley rat mononeuropathy pain model assessed as effect on contralateral paw pressure at 1 mg/kg, po after 30 mins by paw pressure test. Conditions: in vivo, 0.5 h. The format is organism-based. On the set-up: dose 1 mg/kg, route oral. The essentials:
as §1

Data set [3] deals with Rattus norvegicus. In words: Toxicity in Sprague-Dawley rat mononeuropathy pain model assessed as effect on contralateral paw pressure at 30 mg/kg, po after 30 mins by paw pressure test. It is filed as organism-based. On the set-up: dose 30 mg/kg, route oral. Particulars: in vivo, 0.5 h. The essentials:
as §1

For data set [4], the system named is Rattus norvegicus. Kind of data set: Antinociceptive activity in Sprague-Dawley rat mononeuropathy pain model assessed as increase in injured paw pressure at 30 mg/kg, po after 30 mins by paw pressure test relative to non-treated control. It is filed as functional. The essentials:
(§2)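 Chronic constriction injury: loose ligatures placed on the common sciatic nerve under chloral hydrate; contralateral sham dissection. Tested 14 days after surgery. Paw pressure applied at 32 g/s; threshold taken as the force causing the first struggle; cut-off 250 g; pretest outliers (<40 g or >75 g) excluded. Oral dosing in 10 ml/kg; read at 15, 30 and 45 min; compared with a CMC-treated group.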

For data set [5], the system named is Rattus norvegicus. Kind of data set: Antinociceptive activity in Sprague-Dawley rat mononeuropathy pain model assessed as increase in injured paw pressure at 30 mg/kg, po after 15 mins by paw pressure test relative to non-treated control. The format is functional. The method, boiled down: as §2
For data set [6], the system named is Mus musculus. In words: Analgesic activity in Swiss albino mouse abdominal constriction model assessed as decrease in number of acetic acid-induced writhing at 10 to 30 mg/kg, po after 30 mins. The format is functional, organism-based. Conditions: Abdomen. The method, boiled down: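 Male Swiss albino mice (23–30 g). Compounds given po in 1% CMC vehicle 30 min before the test. Acetic acid 0.6% injected i.p. at 10 ml/kg. Stretching movements were counted for 10 min, starting 5 min after the acetic acid injection. 8–15 mice per group.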
A general note: An intraperitoneal irritant provokes the stretching counted in writhing tests.

For data set [7], the system named is Rattus norvegicus. Kind of data set: Toxicity in Sprague-Dawley rat mononeuropathy pain model assessed as effect on contralateral paw pressure at 1 mg/kg, po after 45 mins by paw pressure test. Also noted: dose 1 mg/kg, route oral. It is filed as organism-based. Conditions: in vivo, 0.75 h. The essentials:
as §1

The subject of data set [8] is Rattus norvegicus. In words: Antinociceptive activity in Sprague-Dawley rat mononeuropathy pain model assessed as increase in injured paw pressure at 10 mg/kg, po after 15 mins by paw pressure test relative to non-treated control. The format is functional. The method, boiled down: as §2
Data set [9] relates to Rattus norvegicus. Kind of data set: Toxicity in Sprague-Dawley rat mononeuropathy pain model assessed as effect on contralateral paw pressure at 10 mg/kg, po after 30 mins by paw pressure test. It is filed as organism-based. Also noted: dose 10 mg/kg, route oral. Conditions: in vivo, 0.5 h. The method, boiled down: as §1

In the case of `Cc1cnn2c1n[n+]([O-])c1ccc(OCc3ccccc3)cc12`, the Activity in data set [1] worked out at 62.7 g; in data set [2], 60.6 g; in [3], 63.8 g; in [4] it was 44.2 g; in data set [5], 52.8 g; in data set [7] it was 59.1 g. For the same compound, the Activity is reported as 48.7 g in data set [8] and 62.7 g in data set [9]. In addition, the outcome in data set [6] was inactive.
